esBAF inh: blocks esBAF chromatin remodeling in mouse ES cells; reporter increase, % at 12.5 µM; hit rate 2% among 350,000; Bmi1-luciferase knock-in reporter, 24 h; 100% = twice the neutral-well signal; AID 602393; in the data active = activation above about 40%; inconclusive = no clear call, values can overlap the other calls;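 also: a rise in the Bmi1 reporter signal indicates esBAF inhibition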
Xi reactivation: X-chromosome reactivation activator; XiGFP mouse fibroblasts, % GFP-positive cells imaging, 3 d; cells co-treated with 5-aza-dC sensitizer; scaled so ellipticine positive control = 100%; activation, % at 7.58 µM; hit rate 0.055% among 360,000;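 active = mean normalized replicate activation at least 10% and every replicate at or above 10%; inconclusive = only one of the two criteria met; inactive = mean below 10% and not all replicates reach 10%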
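System: 68-5-11 XiGFP fibroblast line; Timing: 3 days compound exposure; Compound dosing: one concentration, pinned; Benchmarks: positive control ellipticine, 6 µM final; Buffer or medium: DMEM containing 5-aza-dC.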
MITF act: MITF TRPM1 promoter activation in melanoma cells; SK-MEL-5 TRPM1-promoter luciferase, 24 h; % of positive control, neutral wells = 0; activation, % at 12.5 µM; hit rate 0.75% among 300,000;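 active = mean activation of at least 80% with every replicate also reaching 80%; inconclusive = mean reaches 80% but some replicate falls short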
CASP6 VEID inh: caspase-6 (human) enzyme inhibition; P55212; purified caspase-6, Z-VEID-R110 cleavage fluorescence; inhibition, % at 12.5 µM; hit rate 0.53% among 350,000; AID 686996;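 active = mean inhibition across replicates at least about 35%, with every replicate also reaching that limit, limit read from the data; inconclusive = only one of the two criteria met; inactive = neither criterion met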
Wnt bcat act: activators of Wnt/beta-catenin signaling | Wnt/beta-catenin reporter cell assay, activator, plate reader | activation, % at 9.35 µM | hit rate 1.2% among 300,000 | AID 743398; in the data active = activation above about 30%, passing the limit was not always enough; inconclusive = no clear call, values can overlap the other calls
NSD2 HMT inh: NSD2 (human) methyltransferase inhibition | O96028 | NSD2 peptide methylation, AlphaScreen, 120 min | inhibition, % at 12.5 µM | hit rate 0.54% among 310,000; in the data active = inhibition above about 50%
A number is an active result; i = inactive; ? = inconclusive; nt = no result shown. A selection: hits, their analogues and other compounds. The true share with any hit is near 3%.

SMILES	esBAF inh	Xi reactivation	MITF act	CASP6 VEID inh	Wnt bcat act	NSD2 HMT inh
Cc1ccc(-c2cn(-c3ccccc3)c(SCC(=O)NC3CCS(=O)(=O)C3)n2)cc1C (stereo not drawn)	nt	i	99.4	i	i	i
O=C(Nc1ccccc1-c1ccccc1)c1ccc(=O)[nH]n1	43	i	i	i	i	i
O=[N+]([O-])c1ccccc1-c1ccc(/C=N/n2cnnc2)o1	i	nt	i	nt	nt	i
Oc1ccc(-c2nc3ccccc3s2)cc1	i	i	i	i	47	nt
CC(=O)Nc1ccc(S(=O)(=O)C(C#N)c2nc3ccccc3nc2NCCO)cc1 (stereo not drawn)	i	i	i	i	46.3	i
C[C@@H]1CN([C@@H](C)CO)S(=O)(=O)c2ccc(C#Cc3ccccn3)cc2O[C@H]1CN(C)C(=O)C1CC1	i	i	nt	i	nt	nt
CN(CCc1ccccn1)S(=O)(=O)c1ccccc1F	i	nt	nt	nt	i	i
Cc1ccc(/C=C\c2nccc3c2[nH]c2ccccc23)cc1	55.5	i	i	i	i	nt
COc1ccc(NC(=O)Nc2ccc3c(c2)C(=O)N([C@H](C)CO)C[C@H](C)[C@H](CN(C)C(=O)Nc2ccc4c(c2)OCO4)OCCCC[C@H](C)O3)cc1	i	i	nt	i	nt	nt
COc1ccc(Cn2cnc3c(N)c(C)c(C)cc32)cc1	nt	i	i	i	i	i
C[C@@H]1CN([C@H](C)CO)C(=O)c2cccc(NC(=O)c3ccncc3)c2O[C@@H]1CN(C)CC1CC1	i	i	nt	i	nt	nt
CN1C(=O)c2cc(NC(=O)c3ccc(F)cc3)ccc2OC[C@H]2O[C@H](CC(=O)N3CCOCC3)CC[C@H]21	i	i	nt	i	nt	nt
O=C1C=C(O)c2cccc(O)c2C1=O	i	nt	i	76.7	i	nt
Cc1ccccc1-c1nnc(CS(=O)(=O)c2ccccc2)o1	i	i	103	nt	i	i
c1cc(-c2cc3cc4c(cc3cn2)OCO4)cs1	77	i	?	i	50	nt
O=C(CSc1ccccc1)Nc1ccc(-c2nc3ccccc3[nH]2)cc1	nt	i	i	nt	i	i
COCC#Cc1ccc2c(c1)O[C@H](CN(C)C(=O)Nc1ccccc1F)[C@H](C)CN([C@@H](C)CO)S2(=O)=O	i	i	nt	i	nt	nt
COc1ccc(-c2ccc(C3[C@H]4CNC[C@@H]3N4S(=O)(=O)c3ccc(OC)cc3)cc2)cc1 (stereo partly drawn)	nt	i	nt	i	nt	nt
Cc1ccc(-c2n[nH]c(=S)n2Cc2ccccc2)cc1	i	nt	i	nt	i	i
CCOC(=O)c1c(NC(=O)/C=C/C(=O)O)sc(C)c1-c1ccc(C(C)(C)C)cc1	nt	i	i	42.3	i	68.9
COCCNC(=O)/C(C#N)=C/c1cc(C)n(C2CCCCC2)c1C	nt	i	90.6	i	i	i
Cc1ccc(-c2ccc3c(c2)O[C@@H](CN(C)C)[C@H](C)CN([C@H](C)CO)S3(=O)=O)cc1	i	i	nt	i	nt	nt
COCC1CCN(C(=O)c2cc(COc3cc(C)c(Cl)c(C)c3)on2)C1 (stereo not drawn)	64.4	i	i	i	i	i
C[C@H](CO)N1C[C@H](C)[C@@H](CN(C)Cc2ccncc2)Oc2c(NC(=O)Nc3ccc4c(c3)OCO4)cccc2C1=O	?	i	nt	i	nt	nt
O=C(Nc1cccnc1)OC1CCCCC1	nt	i	i	i	i	i
SMILES	esBAF inh	Xi reactivation	MITF act	CASP6 VEID inh	Wnt bcat act	NSD2 HMT inh
c1ccc(-c2csc(N3CCOCC3)n2)cc1	60	nt	81	nt	39	i
Cc1ccccc1Nc1nn2c(=O)c3ccccc3nc2s1	i	nt	i	nt	35	i
Cc1ccc(NC(=O)C2CCN(S(=O)(=O)c3ccc4ccccc4c3)CC2)nc1	58	i	i	i	i	i
COc1cccc(CNC(=O)C[C@H]2C=C[C@@H](NC(=O)C3CCC3)[C@@H](CO)O2)c1	i	i	nt	nt	nt	nt
COCC(=O)Nc1ccc2c(c1)C(=O)N(C)[C@H]1CC[C@H](CC(=O)Nc3cn(C)nc3C)O[C@@H]1CO2	nt	i	nt	nt	nt	nt
COC(=O)c1ccc(N=NN2CCCCC2)cc1	nt	i	89	i	i	i
Nc1nc(-c2ccc(Cl)cc2)cs1	nt	i	nt	i	i	i
C[C@@H]1CN([C@H](C)CO)C(=O)c2cccc(NS(=O)(=O)c3ccccc3)c2O[C@@H]1CN(C)C(=O)NC1CCCCC1	i	i	nt	i	nt	nt
Cc1cc(C(F)(F)Cl)n2ncc(-c3ccccn3)c2n1	60.6	i	i	i	i	i
CNC[C@@H]1Oc2ccccc2C(=O)N(C)C[C@H]1C	nt	i	nt	nt	nt	nt
CC(=O)Nc1ccc(C=NNc2ccc([N+](=O)[O-])cn2)cc1	89	i	i	i	i	i
C/C(=N\Nc1ccc(Cl)cc1)c1ccccn1	48	nt	i	nt	nt	i
O=C(NC1CCCCC1)c1cc(-c2ccccc2O)on1	83	i	124	i	i	nt
CCOc1ccc(/C=C/C(=O)Nc2cccc(C(C)=O)c2)cc1	58.8	i	i	nt	nt	i
CC(C)NC(=O)Nc1ccc2c(c1)C(=O)N(C)C[C@H](C)[C@H](CN(C)C(=O)OC(C)(C)C)O2	nt	i	nt	nt	nt	nt
C[C@@H]1CN([C@@H](C)CO)C(=O)Cc2cc(NC(=O)CCN3CCOCC3)ccc2O[C@@H]1CN(C)C(=O)NC1CCCCC1	i	i	nt	nt	nt	nt
CCC(=O)N1CC2(C1)[C@H](c1ccc(-c3ccc(C#N)cc3)cc1)[C@@H](CO)N2C(C)=O	nt	i	nt	i	nt	nt
O=C(NOCc1ccccc1)c1ccc([N+](=O)[O-])cc1	i	i	i	i	38	i
CCCC(=O)Nc1nc2ccc(OCC)cc2s1	i	i	96.5	i	41.1	nt
Cc1cccc(NC(=O)CNC(=O)CCc2nc3sc4c(c3c(=O)[nH]2)CCCC4)c1C	i	i	i	41	i	i
C/C(=N/NC(=O)c1ccccn1)c1ccc(O)cc1	i	i	i	i	?	nt
Cn1c(=O)cc(Nc2ccccc2)[nH]c1=O	i	i	nt	i	i	i
O=C(N/N=C/c1ccc(-c2ccccc2[N+](=O)[O-])o1)c1cncc(Br)c1	nt	i	i	nt	i	i
CC(O)(CS(=O)(=O)Cc1ccccc1)C(=O)Nc1cccc(C(F)(F)F)c1 (stereo not drawn)	i	nt	i	40	i	i
COc1ccc(NC(=O)c2cc(C(C)C)on2)c(OC)c1	50	i	i	i	i	nt
SMILES	esBAF inh	Xi reactivation	MITF act	CASP6 VEID inh	Wnt bcat act	NSD2 HMT inh
CCC(=O)NCCc1c[nH]c2ccccc12	i	nt	i	nt	i	i
O=C(NCCSc1ccc(Br)cc1)c1ccccc1	nt	i	i	i	i	i
c1ccc(NC2=Nc3cccc4cccc2c34)cc1	i	i	i	i	i	i
CC1(C)Cc2c(sc(NC(=O)Nc3ccccc3)c2C(N)=O)CO1	55	i	nt	i	i	i
C/C(=N/Nc1ccc([N+](=O)[O-])cc1)c1c[nH]c2ccccc12	58	i	nt	i	i	i
CN(C(=O)CCc1nnc(-c2ccc(-c3ccccc3)cc2)o1)C1CCOCC1	i	i	i	i	i	i
CC(CC(=O)O)CC(=O)Nc1cc(C(F)(F)F)cc(C(F)(F)F)c1 (stereo not drawn)	nt	i	nt	i	51.3	i
C[C@H](CO)N1C[C@H](C)[C@H](CN(C)C(=O)Nc2cccc3ccccc23)Oc2ccc(NS(=O)(=O)c3ccc(Cl)cc3)cc2CC1=O	i	i	nt	i	nt	nt
O=C(NCc1ccc(F)cc1)c1cnc2sccn2c1=O	i	i	i	i	i	nt
CCCN(C(=O)c1ccc2c(SCC(=O)O)c3c(nc2c1)CCC3)c1cccc(C)c1	i	i	i	65	i	i

Compound activity (PubChem)
